In the library only some 9.8% were active in any assay of this set; here they are far more common.
Calpain2 inh: inhibitors of pig calpain II; purified calpain II, fluorogenic peptide substrate, 30 min; inhibition, % at 16 µM; 220,000 tested, 0.37% active; AID 1236;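 active means inhibition above about 50%, limit read from the data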
Rad51 HR inh: Rad51 (human) homologous recombination inhibition; hRad51 DNA strand exchange, fluorescence dequenching; inhibition, % at 10 µM; 200,000 tested, 0.085% active;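 active means inhibition above 40% at the single screening dose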;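 further: 0% = DMSO control wells and 100% = blanks with heterologous ssDNA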
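Test system: preformed human Rad51 ssDNA filaments; also added: Donor/quencher-labelled 47-bp dsDNA substrate; doses: 10 µM final, single point; times: 37 °C 15-min filament assembly, 30-min compound preincubation, 15-min exchange; detection: FRET fluorescence dequenching, excitation 485 nm, emission 520 nm; read-out basis: Fluorescence-based percent inhibition, control- and blank-normalised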
PMI act hi M6P: PMI (human) activation, high substrate. P34949. activation factor at 20 µM. 190,000 tested, 0.34% active. coupled PMI enzyme assay, resazurin fluorescence, 20 min; stronger effect = higher value; 1 = untreated enzyme, 0 = substrate-free blank;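 active means activation factor of 2 or more at 20 µM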
Target sequence (P34949 whole entry, looked up): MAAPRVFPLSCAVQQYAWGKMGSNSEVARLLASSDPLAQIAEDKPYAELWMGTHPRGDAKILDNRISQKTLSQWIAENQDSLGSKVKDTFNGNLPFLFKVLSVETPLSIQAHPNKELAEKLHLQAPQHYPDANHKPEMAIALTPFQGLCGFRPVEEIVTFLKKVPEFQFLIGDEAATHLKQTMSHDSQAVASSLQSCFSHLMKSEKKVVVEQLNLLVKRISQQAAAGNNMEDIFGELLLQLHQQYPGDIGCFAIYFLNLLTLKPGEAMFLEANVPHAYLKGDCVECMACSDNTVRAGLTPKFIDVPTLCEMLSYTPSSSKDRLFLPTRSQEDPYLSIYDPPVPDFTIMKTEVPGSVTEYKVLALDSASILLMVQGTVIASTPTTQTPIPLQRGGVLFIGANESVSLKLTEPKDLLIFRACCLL
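Material: human phosphomannose isomerase with PGI, G6PDH, diaphorase coupling enzymes. Quantity: 15 ng/mL PMI. Medium: HEPES pH 7.4 buffer with MgCl2 and Tween-20. Reagent: Near-saturating mannose-6-phosphate, 1.0 mM. Compound: 20 µM single dose. Times: enzyme reaction with compound 20 min at room temperature. Detection: resorufin fluorescence at Ex 544/Em 590 nm.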
Lmaj promast: inhibitors of Leishmania major promastigote growth. Leishmania major promastigotes, resazurin fluorescence viability. inhibition, % at 10 µM. 200,000 tested, 9% active. AID 1063; in the data active means inhibition above about 50%;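 further: promastigotes grown with compound for 44 hours at 28 °C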
PMI act: phosphomannose isomerase (human) activation. P34949. 190,000 tested, 0.005% active. AID 1214. activation factor at 20 µM. purified human PMI, coupled resazurin fluorescence, 20 min; stronger effect = higher value; 1 = vehicle control, 0 substrate-free wells;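 active means activation factor of 2 or more at 20 µM, relative to plate controls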
WT yeast gro inh: growth inhibition of WT yeast, mitochondrial fusion screen; mitochondrial fusion phenotypic screen, WT strain; inhibition, % at 10 µM; 190,000 tested, 2.1% active; in the data active means inhibition above about 58%; tested in S. cerevisiae
The depositor's hits bear a star; i = inactive; / = no result shown.

SMILES	Calpain2 inh	Rad51 HR inh	PMI act hi M6P	Lmaj promast	PMI act	WT yeast gro inh
C=CCn1c(SCc2cc([N+](=O)[O-])cc3c2OCOC3)nc2cc(C(=O)O)ccc2c1=O	16	1	/	/	/	/
CC(C)=CCN1CCN(Cc2cccn2-c2nccs2)CC1CCO (stereo not drawn)	-23	-8	1	-6	0.9	-22
O=C(CSc1ccc(-c2cccc([N+](=O)[O-])c2)nn1)N1CCCCC1	14	21	1.1	-5	1.1	7
CCOC(=O)c1c(NC(=O)/C=C/C(=O)O)sc(C)c1-c1ccc(C(C)(C)C)cc1	-60	-21	0.9	100*	0.9	55
COc1cc(OC)cc(C(=O)NC(=S)NNC(=O)c2cnccn2)c1	-7	4	1.1	100*	0.7	-7
CC1=C(C(=O)Nc2ccccc2)C(c2ccc(C)o2)n2c(s/c(=C\c3ccco3)c2=O)=N1 (stereo not drawn)	-52	0	0.9	84*	0.8	-11
COc1cccc(N=Nc2c(N)[nH][nH]c2=O)c1	7	16	0.9	-9	1	-1
Cc1ccccc1NC(NC(=O)c1cccs1)C(Cl)(Cl)Cl (stereo not drawn)	35	4	0.9	72*	0.9	24
Brc1cccc(OCCCN2CCCCCC2)c1	16	1	1	96*	0.9	-8
CCC(C)NS(=O)(=O)c1ccc(S(=O)(=O)N2CC=C(c3ccc(F)cc3)CC2)cc1 (stereo not drawn)	13	-28	1	36	0.9	4
C(=N\Nc1nc(N2CCCCCC2)nc(N2CCCCCC2)n1)/c1ccccc1	6	28	0.8	61*	0.8	68*
CCC(C)n1c(C)nc2c(c1=O)c1nc3ccccc3nc1n2CCC1=CCCCC1 (stereo not drawn)	-145	8	1	57*	1	5
COc1ccc(-c2nn(-c3ccccc3)cc2/C=C/C(=O)OCC(=O)Nc2ccc(C#N)cc2)cc1	-65	11	0.9	92*	0.9	-19
COc1cccc(NC(=O)CSc2nc3c(c(-c4ccco4)c2C#N)CCCC3)c1	-7	2	1.1	-7	1.1	76*
Cc1cccc(OCCCC(=O)NCC(=O)Nc2cccc(C)c2C)c1	21	-2	1	-9	1	-2
COc1ccc(Nc2cc(C)c3ccc(O)cc3n2)cc1	4	12	/	/	/	/
N#Cc1cn(Cc2ccncc2)c(=O)[nH]c1=O	4	16	1	10	1	2
CN1/C(=C\C(=O)c2cccs2)C(C)(C)c2ccccc21	6	-2	0.9	22	0.8	72
O=C(c1ccc(-c2ccccc2)c(F)c1)C1CCCN(C(=O)c2cncs2)C1 (stereo not drawn)	23	12	0.9	35	0.8	-28
O=C(O)c1cc(NN=Nc2ccc(Br)cc2)cc([N+](=O)[O-])c1	60*	13	/	/	/	/
COC(=O)c1oc2c(c1C)C(=O)CC(C)(C)C2	17	8	1.1	-6	1.1	-3
Cn1cc(CN2CCCC(C(=O)c3ccc(-c4ccccc4)c(F)c3)C2)cn1 (stereo not drawn)	17	/	1.1	87*	1	41
Cc1cc(=O)n2[nH]c(-c3ccc(F)cc3)cc2n1	-47	-1	1	0	0.9	60*
Cc1c(C(=O)NCC2COc3ccccc3O2)oc2ccc(S(=O)(=O)N3CCOCC3)cc12 (stereo not drawn)	-41	/	0.9	41	0.9	1
COc1ccc(C2=NN(C(=O)c3cccs3)C(c3ccccc3OC)C2)cc1OC (stereo not drawn)	i	4	0.9	27	0.9	67*
COCCOC(=O)/C(C#N)=C/c1cn(Cc2ccccc2)nc1-c1cccnc1	-1	7	1.2	2	1.2	10
COc1ccc2nc(NC(=O)CSc3nc(C)cc(C)n3)sc2c1	-1	3	1	51*	1	10

Bioassay records as filed in PubChem.
